Consider nine compounds from ChEMBL document CHEMBL1147665, “Design, synthesis, and biological evaluation of 4-alkyliden-beta lactams: new products with promising antibiotic activity against resistant bacteria” (J Med Chem, 2006).

Format in all cases: functional
For one experiment, the system named is Haemophilus influenzae. In words: Antibacterial activity against Haemophilus influenzae. The method, boiled down:
(§1)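 Broth microdilution MIC per CLSI guidelines in Mueller-Hinton broth: serial 2-fold dilutions, inoculum 5 × 10⁵ CFU/mL in equal volume, 35 °C for 16-20 h. MIC = lowest concentration with no visible turbidity. Recent clinical isolates (43 total, Gram-positive and Gram-negative); values given as MIC ranges, MIC₅₀ and MIC₉₀ per species.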

Experiment [1] concerns Staphylococcus aureus. As to the kind of experiment: Antibacterial activity against methicillin-susceptible Staphylococcus aureus. The method, boiled down:
as §1

The subject of a further experiment is Streptococcus pyogenes. In words: Antibacterial activity against Streptococcus pyogenes. The method, boiled down:
as §1

The next experiment deals with Streptococcus pneumoniae. In words: Antibacterial activity against Streptococcus pneumoniae. In outline: as §1
The test system of experiment [2] is Staphylococcus epidermidis. In words: Antibacterial activity against Staphylococcus epidermidis. The method, boiled down:
as §1

The next experiment deals with Enterococcus. As to the kind of experiment: Antibacterial activity against Enterococcus spp. In outline:
as §1

Experiment [3] relates to Staphylococcus aureus. In words: Antibacterial activity against methicillin-resistant Staphylococcus aureus. In outline: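 Clinical isolates (3 MRSA in a 43-strain panel). Broth microdilution per CLSI, serial 2-fold dilutions in Mueller-Hinton broth, inoculum 5 × 10⁵ CFU/mL, 35 °C for 16-20 h. MIC = lowest concentration with no visible turbidity; reported as MIC range, MIC₅₀ and MIC₉₀ across isolates.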

In brackets after ≈: the same amount, converted by molar mass. Where only a bound is given, the exact number is not on record here.

For `C[C@@H](O[Si](C)(C)C(C)(C)C)[C@H]1C(=O)N/C1=C\C(=O)N[C@@H](Cc1ccc(O)cc1)C(=O)OC(C)(C)C`, the MIC50 (with Haemophilus influenzae; against Staphylococcus aureus [1]; in the experiment with Streptococcus pyogenes; against Streptococcus pneumoniae; in experiment [2]; against Enterococcus) was above 128 µg/mL in each case. For the same compound, the MIC90 (in the experiment on Haemophilus influenzae; against Staphylococcus aureus [1]; with Streptococcus pyogenes; in the experiment with Streptococcus pneumoniae; in experiment [2]; with Enterococcus) was above 128 µg/mL each time.
As to `C[C@@H](O[Si](C)(C)C(C)(C)C)[C@H]1C(=O)N/C1=C\C(=O)OCc1cc(O)cc(O)c1`, the MIC50 against Staphylococcus aureus [1] was 64 µg/mL (≈ 157 µM); in the experiment on Streptococcus pyogenes, 32 µg/mL (≈ 78.5 µM); in the experiment on Staphylococcus aureus [3], 64 µg/mL (≈ 157 µM); with Streptococcus pneumoniae it was 32 µg/mL (≈ 78.5 µM); in experiment [2] it was 128 µg/mL (≈ 314 µM); with Enterococcus it was 128 µg/mL (≈ 314 µM). Moreover, the MIC90 against Staphylococcus aureus [1] is 64 µg/mL (≈ 157 µM); against Streptococcus pyogenes, 32 µg/mL (≈ 78.5 µM); against Staphylococcus aureus [3], 128 µg/mL (≈ 314 µM); against Streptococcus pneumoniae it was 32 µg/mL (≈ 78.5 µM); in experiment [2], above 128 µg/mL; with Enterococcus, 128 µg/mL (≈ 314 µM).
As to `CCOC(=O)/C=C1\NC(=O)[C@@H]1[C@@H](C)O[Si](C)(C)C(C)(C)C`, the MIC50 against Haemophilus influenzae was 128 µg/mL (≈ 408 µM); against Staphylococcus aureus [1] it was above 128 µg/mL; with Streptococcus pyogenes it was 128 µg/mL (≈ 408 µM); in the experiment with Streptococcus pneumoniae, 128 µg/mL (≈ 408 µM); in experiment [2], above 128 µg/mL; against Enterococcus, above 128 µg/mL. The MIC90 in the experiment with Haemophilus influenzae is 128 µg/mL (≈ 408 µM); against Staphylococcus aureus [1], above 128 µg/mL; in the experiment on Streptococcus pyogenes, 128 µg/mL (≈ 408 µM); in the experiment with Streptococcus pneumoniae it was 128 µg/mL (≈ 408 µM); in experiment [2], above 128 µg/mL; against Enterococcus it was above 128 µg/mL.
With `C[C@@H](O[Si](C)(C)C(C)(C)C)[C@H]1C(=O)N/C1=C\C(=O)O`, the MIC50 with Haemophilus influenzae is above 128 µg/mL; against Staphylococcus aureus [1], above 128 µg/mL; with Streptococcus pyogenes it was 128 µg/mL (≈ 448 µM); against Streptococcus pneumoniae, 128 µg/mL (≈ 448 µM); in experiment [2], above 128 µg/mL; in the experiment with Enterococcus it was 128 µg/mL (≈ 448 µM). The MIC90 in the experiment on Haemophilus influenzae is above 128 µg/mL; with Staphylococcus aureus [1] it was above 128 µg/mL; in the experiment with Streptococcus pyogenes it was above 128 µg/mL; with Streptococcus pneumoniae it was 128 µg/mL (≈ 448 µM); in experiment [2] it was above 128 µg/mL; in the experiment with Enterococcus, 128 µg/mL (≈ 448 µM).
`COc1cc(C(=O)O[C@H](C)[C@H]2C(=O)N/C2=C\C(=O)O)cc(OC)c1O`: the MIC50 was 128 µg/mL (≈ 364 µM) against Haemophilus influenzae; above 128 µg/mL in the experiment with Staphylococcus aureus [1]; above 128 µg/mL in the experiment on Streptococcus pyogenes; 128 µg/mL (≈ 364 µM) in the experiment with Streptococcus pneumoniae; above 128 µg/mL in experiment [2]; above 128 µg/mL in the experiment on Enterococcus. In addition, the MIC90 with Haemophilus influenzae is 128 µg/mL (≈ 364 µM); with Staphylococcus aureus [1], above 128 µg/mL; in the experiment on Streptococcus pyogenes it was above 128 µg/mL; against Streptococcus pneumoniae, 128 µg/mL (≈ 364 µM); in experiment [2] it was above 128 µg/mL; against Enterococcus it was above 128 µg/mL.
For `C[C@@H](O)[C@H]1C(=O)N/C1=C\C(=O)O`, the MIC50 was above 128 µg/mL in the experiment with Haemophilus influenzae; above 128 µg/mL in the experiment with Staphylococcus aureus [1]; 128 µg/mL (≈ 748 µM) in the experiment with Streptococcus pyogenes; 128 µg/mL (≈ 748 µM) against Streptococcus pneumoniae; above 128 µg/mL in experiment [2]; above 128 µg/mL against Enterococcus. Besides, the MIC90 against Haemophilus influenzae is above 128 µg/mL; with Staphylococcus aureus [1], above 128 µg/mL; in the experiment with Streptococcus pyogenes it was 128 µg/mL (≈ 748 µM); against Streptococcus pneumoniae it was 128 µg/mL (≈ 748 µM); in experiment [2], above 128 µg/mL; against Enterococcus, above 128 µg/mL.
In the case of `CCOC(=O)/C=C1\NC(=O)[C@@H]1[C@@H](C)OC(=O)c1cc(OC)c(OC)c(OC)c1`, the MIC50 against Haemophilus influenzae was 128 µg/mL (≈ 325 µM); in the experiment on Staphylococcus aureus [1], above 128 µg/mL; against Streptococcus pyogenes, 128 µg/mL (≈ 325 µM); in the experiment on Streptococcus pneumoniae, 128 µg/mL (≈ 325 µM); in experiment [2] it was 128 µg/mL (≈ 325 µM); with Enterococcus it was above 128 µg/mL. For the same compound, the MIC90 in the experiment on Haemophilus influenzae was above 128 µg/mL; in the experiment with Staphylococcus aureus [1], above 128 µg/mL; in the experiment with Streptococcus pyogenes, above 128 µg/mL; against Streptococcus pneumoniae it was 128 µg/mL (≈ 325 µM); in experiment [2], above 128 µg/mL; in the experiment with Enterococcus, above 128 µg/mL.
Regarding `C[C@@H](O[Si](C)(C)C(C)(C)C)[C@H]1C(=O)N/C1=C\C(=O)OCc1cc(C(F)(F)F)cc(C(F)(F)F)c1`, the MIC50 against Haemophilus influenzae was above 128 µg/mL; in the experiment with Staphylococcus aureus [1] it was above 128 µg/mL; against Streptococcus pyogenes, 128 µg/mL (≈ 250 µM); against Streptococcus pneumoniae, 128 µg/mL (≈ 250 µM); in experiment [2], above 128 µg/mL; against Enterococcus it was above 128 µg/mL. Further, the MIC90 (against Haemophilus influenzae; with Staphylococcus aureus [1]; against Streptococcus pyogenes; in the experiment on Streptococcus pneumoniae; in experiment [2]; with Enterococcus) was above 128 µg/mL each time.
With `CCOC(=O)/C=C1\NC(=O)[C@@H]1[C@@H](C)OC(=O)c1ccc(O)cc1`, the MIC50 with Staphylococcus aureus [1] is above 128 µg/mL; against Streptococcus pyogenes, 128 µg/mL (≈ 401 µM); against Streptococcus pneumoniae it was 128 µg/mL (≈ 401 µM); in experiment [2], 8 µg/mL (≈ 25.1 µM); with Enterococcus, above 128 µg/mL. Moreover, the MIC90 against Staphylococcus aureus [1] was above 128 µg/mL; in the experiment on Streptococcus pyogenes it was above 128 µg/mL; with Streptococcus pneumoniae, 128 µg/mL (≈ 401 µM); in experiment [2] it was above 128 µg/mL; with Enterococcus it was above 128 µg/mL.
